The text below walks through data of ChEMBL document CHEMBL3351498, “Identification of key structural characteristics of Schisandra chinensis lignans involved in P-glycoprotein inhibition” (2014).

The nature of assay [1]: Cell cycle arrest in human HL60/MDR cells assessed as accumulation at S phase at 25 uM after 48 hrs by flow cytometry (reference value: 29.9 %). The class given is functional, cell-based. A digest of the protocol: (§1)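 HL60/MDR cells (about 5 × 10^5 cells/mL) exposed 48 h under standard culture to doxorubicin (0.2 and/or 0.02 μM) or lignan (25 μM) alone; DMSO-treated control. Cells fixed in 70% ethanol 30 min at room temperature, RNase A (17 μg/mL) 37 °C 30 min, PI (3 μg/mL) 10 min dark; DNA content by flow cytometry, FL3 (620 nm), 10 000–20 000 events.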
In general terms: Flow cytometry measures light scatter and fluorescence of single cells or particles in a stream.

Assay [2] in a line: Cell cycle arrest in human HL60/MDR cells assessed as accumulation at G1 phase at 25 uM after 48 hrs by flow cytometry (reference value: 59.0 %). The class given is functional, cell-based. In short, it runs like this: as §1
Assay [3] can be described thus: Cell cycle arrest in human HL60/MDR cells assessed as accumulation at G2/M phase at 25 uM after 48 hrs by flow cytometry (reference value: 11.3 %). In kind it is functional, cell-based. A digest of the protocol: as §1
The nature of assay [4]: Cytotoxicity against human HL60/MDR cells assessed as viable cells at 25 uM after 48 hrs by WST assay. The class given is functional. The settings on record: for viability at 25 µM: Homo sapiens, HL60/MDR, 48 h, read-out: Activity.
Assay [5] is described as follows: Potentiation of 0.6 uM doxorubicin-induced cytotoxicity in human HL60/MDR cells assessed as viable cells at 25 uM after 48 hrs by WST assay relative to control. In kind it is functional.
Assay [6] is described as follows: Potentiation of 0.02 uM doxorubicin-induced cytotoxicity in human HL60/MDR cells assessed as viable cells at 25 uM after 48 hrs by WST assay relative to control. In kind it is functional.
Assay [7] is described as follows: Potentiation of 0.2 uM doxorubicin-induced cytotoxicity in human HL60/MDR cells assessed as viable cells at 25 uM after 48 hrs by WST assay relative to control. In kind it is functional.
Assay [8] can be described thus: Potentiation of doxorubicin-induced cell cycle arrest in human HL60/MDR cells assessed as accumulation at G1 phase at 25 uM after 48 hrs by flow cytometry (reference value: 59.0 %). The class given is functional.
The nature of assay [9]: Potentiation of doxorubicin-induced cell cycle arrest in human HL60/MDR cells assessed as accumulation at S phase at 25 uM after 48 hrs by flow cytometry (reference value: 59.0 %). In kind it is functional.
A short description of assay [10]: Potentiation of doxorubicin-induced cell cycle arrest in human HL60/MDR cells assessed as accumulation at G2/M phase at 25 uM after 48 hrs by flow cytometry (reference value: 59.0 %). In kind it is functional.
Assay [11] can be described thus: Cell cycle arrest in human HL60/MDR cells assessed as accumulation at G1 phase at 0.02 uM after 48 hrs by flow cytometry (reference value: 59.0 %). The class given is functional, cell-based. In short, it runs like this: as §1
A short description of assay [12]: Cytotoxicity against human HL60/MDR cells assessed as viable cells at 0.02 uM after 48 hrs by WST assay. The class given is functional. The settings on record: read-out: Activity. A digest of the protocol: (§2)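 Doxorubicin-resistant HL60/MDR cells seeded at 5 × 10^4 cells/mL and held 48 h at 37 °C with doxorubicin (0.02, 0.2, 0.6 μM) alone or plus modulator (25 μM). WST-1 (1 mM) with 0.2 mM MMPM then added for 4 h; absorbance at 450 nm. Viability given as % of untreated cells; two independent experiments, each in triplicate.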

Assay [13] is described as follows: Cell cycle arrest in human HL60/MDR cells assessed as accumulation at G2/M phase at 0.2 uM after 48 hrs by flow cytometry (reference value: 11.3 %). The class given is functional, cell-based. In short, it runs like this:
as §1

A short description of assay [14]: Cell cycle arrest in human HL60/MDR cells assessed as accumulation at G2/M phase at 0.02 uM after 48 hrs by flow cytometry (reference value: 11.3 %). In kind it is functional, cell-based. A digest of the protocol:
as §1

Assay [15] can be described thus: Cell cycle arrest in human HL60/MDR cells assessed as accumulation at S phase at 0.02 uM after 48 hrs by flow cytometry (reference value: 29.9 %). In kind it is functional, cell-based. In short, it runs like this: as §1
Assay [16] in a line: Cell cycle arrest in human HL60/MDR cells assessed as accumulation at S phase at 0.2 uM after 48 hrs by flow cytometry (reference value: 29.9 %). In kind it is functional, cell-based. In short, it runs like this:
as §1

Assay [17] is described as follows: Cell cycle arrest in human HL60/MDR cells assessed as accumulation at G1 phase at 0.2 uM after 48 hrs by flow cytometry (reference value: 59.0 %). The settings on record: in the assay text read “G2/M phase” for “G1 phase”. The class given is functional, cell-based. In short, it runs like this:
as §1

A short description of assay [18]: Cytotoxicity against human HL60/MDR cells assessed as viable cells at 0.6 uM after 48 hrs by WST assay. The class given is functional. The settings on record: read-out: Activity. In short, it runs like this:
as §2

Assay [19] is described as follows: Cytotoxicity against human HL60/MDR cells assessed as viable cells at 0.2 uM after 48 hrs by WST assay. The settings on record: read-out: Activity. In kind it is functional. In short, it runs like this: as §2

`COc1cc2c(c(OC)c1OC)-c1c(cc(OC)c(OC)c1OC)C[C@H](C)[C@H](C)C2`: the figures for the Activity in assay [1], in [2] and in assay [3] were 30.5%, 57.3% and 12.1%, respectively.
With `COc1cc2c(c(OC)c1OC)-c1c(cc3c(c1OC)OCO3)C[C@@H](C)[C@@H](C)C2` (single isomer, unassigned; atropisomer 2) [KADSURANIN], the viability at 25 µM in assay [4] was 106%. For the same compound, the Activity was 81% in assay [5], 100% in [6] and 97% in [7].
`COc1cc2c(c(OC)c1OC)-c1c(cc3c(c1OC)OCO3)C[C@H](C)[C@H](C)C2` (single isomer, unassigned; atropisomer 1) [WUWEIZISU B]: the Activity in assay [4] is on record as 102%; in assay [5] it was 38%; in assay [6], 94%; in [7] it was 66%.
As for `COc1cc2c(c(OC)c1OC)-c1c(cc(OC)c(OC)c1OC)C[C@H](C)[C@H](C)C2` [SCHISANDRIN A], the Activity was found to be 92% in assay [4]; 21.2% in assay [8]; 43% in assay [5]; 10.9% in assay [9]; 106% in assay [6]; 52% in assay [7]. Also, the Activity in [10] is recorded as 67.9%.
As for `COc1cc2c(c(OC)c1OC)-c1c(cc3c(c1OC)OCO3)C[C@H](C)[C@H](C)C2`, the Activity in assay [1] is 26.4%; in assay [2], 64.8%; in assay [3] it was 8.8%.
As for `COc1cc2c(c(OC)c1OC)-c1c(cc3c(c1OC)OCO3)C[C@H](C)[C@H](C)C2` [WUWEIZISU B], the Activity amounted to 128% in assay [4]; 40.4% in [8]; 39% in assay [5]; 22.7% in assay [9]; 121% in assay [6]; 42% in assay [7]. The Activity in assay [10] is given as 36.9%.
Take `COc1cccc2c1C(=O)c1c(O)c3c(c(O)c1C2=O)C[C@@](O)(C(=O)CO)C[C@@H]3O[C@H]1C[C@H](N)[C@H](O)[C@H](C)O1` [DOXORUBICIN]: the Activity worked out at 55.8% in assay [11]; 52% in assay [13]; 16% in [14]; 28.3% in [15]; 11% in [16]; 36.9% in [17]. Moreover, the viability at 0.02 µM in assay [12] amounted to 109%. In assay [18], the viability at 0.6 µM came out at 91%. For the same compound, in assay [19], the viability at 0.2 µM came out at 83%.
As for `COc1cc2c(c(OC)c1OC)-c1c(cc3c(c1OC)OCO3)CC(C)C(C)C2` (racemic) [SCHISANDRIN B], the viability at 25 µM in [4] was 88%. For the same compound, the results for the Activity in assay [5], in [6] and in assay [7] were 36%, 117% and 41%, respectively.
Take `COc1cc2c(c(OC)c1OC)-c1c(cc(OC)c(OC)c1OC)C[C@H](C)[C@H](C)C2` (single isomer, unassigned; atropisomer 1) [SCHISANDRIN A]: the Activity in assay [4] is 144%; in assay [5], 39%; in [6] it was 108%; in [7] it was 48%.
